# Bioassay records: PubChem, several laboratories
# A selection: hits, their analogues and other compounds. The true share with any hit is near 2.6%.
# RanGTP-Impb inh: inhibitors of RanGTP-importin-beta interaction, primary screen, biochemical, FRET, CFP-Ran, YFP-importin-beta, homogeneous | AID 2216 | inhibition, % (test concentration not listed) | cell-free CFP-Ran/YFP-importin-beta FRET ratio | 300,000 tested, 1.1% active;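 active = more than half of the replicate wells show a fall in the fluorescence ratio signal beyond about 16%, limit read from the data, passing the limit was not always enough; inconclusive = exactly half of the replicate wells pass the set limit; inactive = fewer than half of replicates pass the limit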
# Runt-CBFb FRET: blocks binding of human RUNX1 Runt domain to CBFb; Cerulean-Runt/Venus-CBFb FRET ratio 530/480, 1 h; inhibition, % at 20 µM; 220,000 tested, 0.46% active;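 active = inhibition over about 50% at 20 µM in the single-dose screen, limit read from the data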
# Target sequence (Q01196 whole entry, looked up, the tested form may be a part): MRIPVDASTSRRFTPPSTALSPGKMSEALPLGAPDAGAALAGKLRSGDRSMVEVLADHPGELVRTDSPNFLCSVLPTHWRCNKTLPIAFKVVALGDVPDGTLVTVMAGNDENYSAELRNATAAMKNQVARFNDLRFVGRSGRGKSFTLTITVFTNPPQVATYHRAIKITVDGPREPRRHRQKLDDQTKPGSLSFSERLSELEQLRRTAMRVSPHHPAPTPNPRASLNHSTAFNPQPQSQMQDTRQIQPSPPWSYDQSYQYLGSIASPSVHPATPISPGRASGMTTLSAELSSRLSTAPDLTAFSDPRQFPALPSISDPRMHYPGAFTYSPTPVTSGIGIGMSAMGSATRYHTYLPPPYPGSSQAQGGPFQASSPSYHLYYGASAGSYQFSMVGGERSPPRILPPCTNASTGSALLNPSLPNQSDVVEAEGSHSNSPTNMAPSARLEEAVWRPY
# Target sequence (Q13951 whole entry, looked up, the tested form may be a part): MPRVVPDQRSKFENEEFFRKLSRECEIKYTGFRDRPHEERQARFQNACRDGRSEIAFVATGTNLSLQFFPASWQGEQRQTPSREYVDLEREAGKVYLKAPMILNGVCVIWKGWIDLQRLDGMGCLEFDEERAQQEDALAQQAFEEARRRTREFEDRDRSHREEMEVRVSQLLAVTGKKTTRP
#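 test system = Cerulean-Runt domain fusion protein, energy donor | probe or stimulus = Venus-CBFb binding partner, 100 nM | incubation = two 1 h room-temperature incubations shielded from light | detection = fluorescence energy transfer, 422 nm excitation, 530/480 nm emission | measure = loss of energy transfer signal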
# VIM-2 inh: blocks Pseudomonas aeruginosa VIM-2 metallo-beta-lactamase | 290,000 tested, 0.89% active | inhibition, % at 5.6 µM | AID 1527 | purified VIM-2, nitrocefin hydrolysis, epi-absorbance fluorescence;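 active = inhibition above the mean of all tested compounds plus 3 SD, cutoff set per screening run, cut at about 7.5% in these data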;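 note: red hydrolysis product quenches plate fluorescence so inhibitors raise well fluorescence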
# IMP-1 inh-1: blocks Pseudomonas aeruginosa IMP-1 metallo-beta-lactamase; purified IMP-1, nitrocefin hydrolysis, epi-absorbance fluorescence; inhibition, % at 5.6 µM; 290,000 tested, 0.45% active; AID 1556;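 active = inhibition above the mean plus 3 SD of all compounds in the same screening run, cut at about 4.5% in these data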
#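 Material – recombinant IMP-1 enzyme, purified · Amount – IMP-1 0.2 nM before substrate addition · Medium – HEPES buffer pH 7.1 with ZnSO4 and Brij 35 · Timing – 25 °C, 15 min preincubation, 25 min reaction · Measured by – plate fluorescence quenching by hydrolysis product, ex 480/em 530 nm · Read-out – percent enzyme inhibition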
# Runt-SMMHC FRET: Runt domain-CBFb-SMMHC interaction inhibition; Q01196+Q13951; Cerulean-Runt/Venus-CBFb-SMMHC FRET ratio 530/480, 1 h; inhibition, % at 20 µM; 220,000 tested, 0.74% active;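 active = mean inhibition across duplicate retests at 20 µM reaching about 50%, limit read from the data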;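 note: inhibitors lower the FRET ratio by blocking Runt binding to CBFb-SMMHC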
# IMP-1 inh-2: IMP-1 inhibition, counter-screen for VIM-2 inhibitors. shares compounds with VIM-2 inh. purified IMP-1, nitrocefin hydrolysis, epi-absorbance fluorescence. inhibition, % at 5.6 µM. 1,300 tested, under 10 active; call rule not given here
# VIM-2 FRET inh: counter-screen for VIM-2 inhibitors: epi-absorbance artifacts via FRET; shares compounds with VIM-2 inh; purified VIM-2, CCF2 FRET substrate hydrolysis; inhibition, % at 5.6 µM; 1,300 tested, 23% active;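 active = inhibition above the mean of all tested compounds plus 3 SD, cut at about 19% in these data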
# TEM-1 counter: blocks E. coli TEM-1 beta-lactamase in VIM-2 selectivity screen; shares compounds with VIM-2 inh; Purified TEM-1, nitrocefin hydrolysis, epi-absorbance fluorescence; inhibition, % at 5.6 µM; 1,300 tested, 3% active;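 active = inhibition above that campaign's mean inhibition plus 3 SD, cut at about 0.46% in these data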
# VIM-2 confirm 2: confirmation of P. aeruginosa VIM-2 metallo-beta-lactamase inhibitors | shares compounds with VIM-2 inh | purified VIM-2, nitrocefin hydrolysis, epi-absorbance | inhibition, % at 5.6 µM | 1,300 tested, 96% active | AID 2187;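 active = inhibition of the VIM-2 beta-lactamase enzyme above about 11% from the earlier first-round screen, limit read from the data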
# Hits are given with their value; n = inactive; u = inconclusive; x = not tested or not shown.
SMILES,RanGTP-Impb inh,Runt-CBFb FRET,VIM-2 inh,IMP-1 inh-1,Runt-SMMHC FRET,IMP-1 inh-2,VIM-2 FRET inh,TEM-1 counter,VIM-2 confirm 2
COc1cccc(Cn2c(N)c(C#N)c3nc4ccccc4nc32)c1OC,n,n,n,n,n,x,x,x,x
COc1ccc(CCNC(=O)c2cc3c(=O)n4ccccc4nc3n(CCCN3CCOCC3)c2=N)cc1OC,16.2,x,14.8,n,x,n,n,n,20.9
O=C(Nc1ccc(NC(=O)c2cccs2)cc1)c1cccs1,n,x,n,n,x,x,x,x,x
COc1ccc2c(c1)c1ncn(CCN3CCCC3)c(=O)c1n2C,n,n,n,n,n,x,x,x,x
CCC(C)Nc1cc(C)c(C#N)c2nc3ccccc3n12 (stereo not given),n,x,28,n,x,n,n,n,38
COC(=O)c1cc(OC)c(OC)cc1NC(=O)CCc1ccc(C)o1,n,n,n,n,n,x,x,x,x
CCN(CC(=O)Nc1ccc(NC(C)=O)cc1)CC(=O)Nc1cccc(Cl)c1,n,x,n,n,x,x,x,x,x
O=c1ccc(-c2ccc(S(=O)(=O)N3CCN(c4ccccc4)CC3)o2)n[nH]1,n,x,n,n,x,x,x,x,x
Cn1c(=O)[nH]c(=O)c2c1nc(NCCCn1ccnc1)n2CCOc1ccccc1,n,n,20.6,n,n,n,n,n,33.4
Cc1c(OCC(=O)NCCCN2CCCC2=O)ccc2c3c(c(=O)oc12)CCCC3,n,x,12,n,x,n,n,n,21
O=C(CSc1nnc(NC(=O)c2ccccc2[N+](=O)[O-])s1)NCc1ccco1,x,x,41,n,x,n,64,n,46
CC(=O)OCCn1c(C)[n+](CCOC(C)=O)c2cc(Cl)c(Cl)cc21,n,n,n,n,n,x,x,x,x
Cc1cc(C)nc(NN=C(c2ccccc2)c2ccccc2)n1,n,n,n,n,n,x,x,x,x
c1ccc(-c2nc(NCCCn3ccnc3)c3oc4ccccc4c3n2)cc1,n,x,19,n,n,n,n,n,35
CN(C)CCCNc1c2c(nc3cc(-c4cccc(F)c4)nn13)CCC2,27,n,13,n,n,n,n,n,27
C/C(=N\NC(=O)c1ccncc1)c1cc2ccccc2oc1=O,n,n,n,n,n,x,x,x,x
COc1ccccc1C(=O)Nc1nnc(SCC(=O)NCc2ccco2)s1,n,x,46,n,x,n,70,n,53
COc1ccccc1CNC(=O)CCCC(=O)n1ncc2cc(C)ccc21,n,x,n,n,x,x,x,x,x
COc1ccccc1C(=O)Nc1nnc(SCC(=O)NCC2CCCO2)s1 (stereo not given),n,x,15,n,x,n,33,n,21
CCCN1C(=O)c2ccc(C(=O)Nc3ccccc3C(=O)O)cc2C1=O,n,x,n,n,x,x,x,x,x
O=C(CSc1cn[nH]n1)Nc1ccccc1C(=O)O,n,x,20,n,x,n,40,n,23
CCOC(=O)c1cnc(-n2nc(C)cc2C)nc1NCc1ccc2c(c1)OCO2,n,n,58,n,n,n,n,1.6,89
Cc1c2c(n3c(nc4ccccc43)c1C#N)N(CCCN(C)C)CC2,n,100,32,n,91,n,n,n,48
O=C(CSc1nnc(NC(=O)c2ccccc2F)s1)NCc1ccco1,x,x,41,n,x,n,68,n,49
c1cn(-c2ccc(-c3ccnc4ncnn34)cc2)cn1,n,n,45,n,n,n,n,n,63
O=C(C1=NN[C@@H]2C(=O)N(c3cccc(C(F)(F)F)c3)C(=O)[C@H]12)C(c1ccccc1)c1ccccc1,n,n,n,n,n,x,x,x,x
CCOc1ccc2nc(N3CCCC(C(=O)NCCCN4CC(C)CC(C)C4)C3)sc2c1 (stereo not given),u,x,n,n,x,x,x,x,x
N#Cc1nc(-c2ccc(F)cc2)oc1NCCCn1ccnc1,n,n,n,n,n,x,x,x,x
CCCN(CCC)CCCNC(=O)c1cc2c(=O)n(CC)c3ccccc3c2s1,n,x,14,n,x,n,n,n,21
O=C(NCCCN1CCCC1)c1cc2c(Cl)nc3ccccc3c2s1,n,n,22.4,n,n,n,n,n,34.8
